Source: ChEMBL document CHEMBL1133723, “Developing a dynamic pharmacophore model for HIV-1 integrase” (J Med Chem, 2000)
*1 amine or outer side, *2 acyl side, *3 side chain or, on linkers, in order; H or OH if unused. Where a SMILES comes first, the peptide text is derived from it. Bridges are numbered along the chain shown (N, C = ends). [ ]: non-standard residue; d: D form. The star is where a group is joined. X1 = NC1=N[C@@H]([C@H](N[*:1])C(=O)[*:2])C[C@H](O)N1; ΔAla(Z-3-ureido) = NC(=O)N/C=C(\N)C(=O)O; β3hOrn = NCCC[C@H](N)CC(=O)*; Dap = NC[C@H](N)C(=O)O

Columns and labels:
[1] = target: T1, Human immunodeficiency virus type 1 integrase (Human immunodeficiency virus 1, UniProt Q7ZJM1)
[2] = target: T1, Human immunodeficiency virus type 1 integrase; remark: listed apart in the source
[3] = target: Human immunodeficiency virus type 1 integrase (Human immunodeficiency virus 1) (UniProt Q7ZJM1); conditions: at 1 mM
[4] = target: Human immunodeficiency virus type 1 integrase (Human immunodeficiency virus 1) (UniProt Q7ZJM1); conditions: at 200 µM
[5] = target: Human immunodeficiency virus type 1 integrase (Human immunodeficiency virus 1) (UniProt Q7ZJM1); assay: Inhibitory activity against HIV-1 integrase at 1 mM
Summary of the method: (§1)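 Integration reaction with HIV-1 integrase, run as in an earlier published method except for the detection step. The integration product was detected with digoxygenin-labelled oligonucleotides and an anti-digoxygenin antibody conjugated to horseradish peroxidase. Compounds were tested at 1 mM, 200 µM and 25 µM.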

[6] = target: Human immunodeficiency virus type 1 integrase (Human immunodeficiency virus 1) (UniProt Q7ZJM1); assay: Inhibitory activity against HIV-1 integrase at 200 uM
Summary of the method: as §1

[7] = target: Human immunodeficiency virus type 1 integrase (Human immunodeficiency virus 1) (UniProt Q7ZJM1); assay: Inhibition against HIV-1 integrase at 25 uM
Summary of the method: as §1

Row | Compound | IC50 [1] [µM] | IC50 [2] [nM] | inhibition [3] [%] | inhibition [4] [%] | other results
1 | O=c1c(O)c(-c2ccc(O)c(O)c2)oc2cc(O)c(O)c(O)c12 [QUERCETAGETIN] | 1.3 | 600 | – | – | –
2 | CN[C@@H]1[C@H](O[C@H]2[C@H](O[C@H]3[C@H](O)[C@@H](O)[C@H](N=C(N)N)[C@@H](O)[C@@H]3N=C(N)N)O[C@@H](C)[C@]2(O)C=O)O[C@@H](CO)[C@H](O)[C@H]1O | – | – | < 50 | < 50 | –
3 | O=P(O)(O)O[C@H]1O[C@H](CO)[C@@H](O)[C@H](O)[C@@H]1O | – | – | – | – | inhibition [5]: < 50%; inhibition [6]: < 50%
4 | CC(=O)NC1=C(O)C[C@@](O)(C(=O)O)O[C@H]1[C@@H](O)[C@H](O)CO | – | – | – | – | inhibition [5]: < 50%; inhibition [6]: < 50%
5 | Cc1cccc2c1C(O)=C1C(=O)C3C(O)=C(C(=O)NCNC(CO)(CO)CO)C(=O)[C@@H](N(C)C)[C@@H]3C[C@@H]1C2(C)O (stereo partly specified) | 1.1 | 500 | – | – | –
6 | N#C/C(=C\c1ccc(O)c(O)c1)C(=O)NCCCNC(=O)/C(C#N)=C/c1ccc(O)c(O)c1 | 10 | 3000 | – | – | –
7 | NC(=O)c1ccccc1NC(=O)Nc1cc(NC(=O)Nc2ccccc2C(N)=O)c(Br)cc1Br | – | – | > 50 | > 50 | inhibition [7]: < 50%
8 | NCCC[C@H](N)CC(=O)N[C@H]1CNC(=O)[C@H]([C@H]2C[C@H](O)NC(N)=N2)NC(=O)/C(=C/NC(N)=O)NC(=O)[C@H](CO)NC(=O)[C@H](CO)NC1=O (β3hOrn-[Dap]SS[ΔAla(Z-3-ureido)][X1]; lactam 1-C) | – | – | < 50 | < 50 | –
9 | NNC(=O)C(O)C(O)C(O)C(O)CO (stereo unspecified) | – | – | > 50 | < 50 | inhibition [7]: < 50%
10 | O=P(O)(O)O[C@@H]1O[C@H](CO)[C@@H](O)[C@H](O)[C@H]1O | – | – | – | – | inhibition [5]: < 50%; inhibition [6]: < 50%
11 | Cc1cccc2c1C(O)=C1C(=O)C3C(O)=C(C(=O)NCN4CCN(C(=N)N=C(N)N)CC4)C(=O)[C@@H](N(C)C)[C@@H]3C[C@@H]1C2(C)O (stereo partly specified) | 0.9 | 300 | – | – | –
12 | CN[C@@H]1[C@H](OC2[C@@H](OC3[C@@H](N=C(N)N)[C@H](O)[C@@H](N=C(N)N)[C@H](O)[C@H]3O)O[C@@H](C)[C@]2(O)CO)O[C@@H](CO)[C@H](O)[C@H]1O (stereo partly specified) | – | – | – | – | inhibition [5]: < 50%; inhibition [6]: < 50%
13 | O=c1oc2c(O)c(O)cc3c(=O)oc4c(O)c(O)cc1c4c23 [ELLAGIC ACID] | 5.1 | – | – | – | –
14 | O=C(/C=C\c1ccc(O)c(O)c1)OC1C(O)CC(OC(=O)/C=C\c2ccc(O)c(O)c2)(C(=O)O)CC1O (stereo unspecified) | 9.5 | 7800 | – | – | –
15 | Cc1cc(O)c2c(=O)c3c(O)cc(O)c4c5c(O)cc(O)c6c(=O)c7c(O)cc(C)c8c1c2c(c34)c(c78)c65 [HYPERICIN] | 10 | – | – | – | –
16 | O=C1c2c(O)ccc(O)c2C(=O)c2c(NCCNCCO)ccc(NCCNCCO)c21 [MITOXANTRONE] | 3.8 | 8000 | – | – | –
17 | O=C(/C=C/c1ccc(O)c(O)c1)O[C@H]1[C@H](O)C[C@](O)(C(=O)O)C[C@H]1OC(=O)/C=C/c1ccc(O)c(O)c1 (stereo in doubt; form 2) | 0.25 | 460 | – | – | –
18 | O=C(NCCCCCCNC(=O)NNc1ccccc1)NNc1ccccc1 | – | – | < 50 | < 50 | –
19 | OCCNCCNC(O)C(O)CO (stereo unspecified) | – | – | < 50 | < 50 | –
20 | OC[C@H]1O[C@H](OC[C@H]2OC(O)[C@H](O)[C@@H](O)[C@@H]2O)[C@H](O)[C@@H](O)[C@@H]1O (stereo partly specified) | – | – | – | – | inhibition [5]: < 50%; inhibition [6]: < 50%
21 | CCCCCCCCCCCCC/C=C/C(O)C(N)CO[C@@H]1O[C@H](CO)[C@H](O)[C@H](O)[C@H]1O (stereo partly specified) | – | – | > 50 | < 50 | inhibition [7]: < 50%
22 | OCC(CO)(CO)NCCCNC(CO)(CO)CO | – | – | – | – | inhibition [5]: < 50%; inhibition [6]: < 50%
23 | O=C(O[C@@H]1Cc2c(O)cc(O)cc2O[C@@H]1c1cc(O)c(O)c(O)c1)c1cc(O)c(O)c(O)c1 | – | – | > 50 | > 50 | inhibition [7]: > 50%
24 | O=C(NCNC(=O)NC1C(=O)NC(=O)N1CO)NC1C(=O)NC(=O)N1CO (stereo unspecified) | – | – | > 50 | < 50 | inhibition [7]: < 50%
25 | CCCNC(=O)NNC(=O)c1ccccc1NC(=O)NCCC | – | – | < 50 | < 50 | –
26 | CCNC(=O)[C@H](CCCCN(N)N)NC(=O)CNC(=O)[C@H](CC(C)C)NC(=O)[C@@H](NC(=O)[C@H](O)[C@@H](O)[C@H](O)[C@H](O)CO)C(C)C | – | – | < 50 | < 50 | –
27 | COc1cccc2c1C(=O)c1c(O)c3c(c(O)c1C2=O)C[C@@](O)(C(=O)CO)C[C@@H]3O[C@H]1C[C@H](N)[C@H](O)[C@H](C)O1 [DOXORUBICIN] | 0.9 | 2400 | – | – | –
28 | O=C(NC(CO)(CO)CO)C(=O)NC(CO)(CO)CO | – | – | – | – | inhibition [5]: < 50%; inhibition [6]: < 50%
29 | C[Si](C)(C)C | 17 | 5000 | – | – | –
